From publication PMC6570502 (Chembiochem : a European journal of chemical biology, 2019)
Where a chain is given by its changes, count along the chain named. pIC50: −log10 of the molar value.

Experiments:
Type in all cases: biochemical
wild type KDM4A = target: T1, wild type KDM4A (Homo sapiens, UniProt O75164); assay: MALDI demethylase assay, H3K9me3 substrate peptide, wild type enzyme; conditions: 3 mM compound
T1 sequence (O75164 1-1064): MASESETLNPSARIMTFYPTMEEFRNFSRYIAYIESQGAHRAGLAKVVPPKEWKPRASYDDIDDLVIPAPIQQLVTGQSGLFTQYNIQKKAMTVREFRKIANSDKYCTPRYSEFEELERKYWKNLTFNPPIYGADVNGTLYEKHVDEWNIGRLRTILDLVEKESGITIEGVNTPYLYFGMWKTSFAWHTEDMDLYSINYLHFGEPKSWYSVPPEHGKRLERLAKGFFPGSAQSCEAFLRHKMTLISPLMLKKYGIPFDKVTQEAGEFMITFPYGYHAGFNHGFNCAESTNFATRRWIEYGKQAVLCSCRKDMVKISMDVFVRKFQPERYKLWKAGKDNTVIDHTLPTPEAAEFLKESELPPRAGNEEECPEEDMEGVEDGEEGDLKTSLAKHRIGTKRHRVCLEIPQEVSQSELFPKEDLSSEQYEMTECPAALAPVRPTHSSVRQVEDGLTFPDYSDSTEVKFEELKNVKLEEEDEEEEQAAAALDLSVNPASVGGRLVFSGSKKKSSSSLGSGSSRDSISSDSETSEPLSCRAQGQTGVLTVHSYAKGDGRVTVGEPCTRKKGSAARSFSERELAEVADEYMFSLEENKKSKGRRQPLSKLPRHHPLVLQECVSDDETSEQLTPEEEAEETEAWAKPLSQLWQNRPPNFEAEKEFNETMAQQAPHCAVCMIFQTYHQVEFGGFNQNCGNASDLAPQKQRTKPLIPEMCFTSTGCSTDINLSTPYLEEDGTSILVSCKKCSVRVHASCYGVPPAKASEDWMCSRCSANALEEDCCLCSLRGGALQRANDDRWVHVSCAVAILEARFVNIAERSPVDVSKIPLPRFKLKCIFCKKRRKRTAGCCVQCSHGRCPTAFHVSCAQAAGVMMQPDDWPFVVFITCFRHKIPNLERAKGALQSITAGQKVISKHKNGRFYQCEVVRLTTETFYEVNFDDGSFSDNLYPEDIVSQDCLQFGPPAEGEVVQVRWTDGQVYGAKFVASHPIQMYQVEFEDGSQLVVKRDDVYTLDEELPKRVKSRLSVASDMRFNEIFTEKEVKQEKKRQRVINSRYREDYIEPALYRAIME

KDM4A N198A mutant [1] = target: T2, KDM4A N198A mutant (Homo sapiens, UniProt O75164, N198A); assay: MALDI demethylase assay, H3K9me3 substrate peptide, N198A mutant; conditions: for inhibition of demethylase activity: 100 μM compound, 50 μM 2KG, MALDI-MS; for pIC50: MALDI demethylase assay, dose-dependent
T2 sequence (O75164 1-1064 N198A): T1 sequence (O75164 1-1064) with N198A

KDM4A N198A mutant [2] = target: T2, KDM4A N198A mutant; assay: Demethylation of full-length H3Kc9me3 by western blot with H3K9me3 antibody; conditions: in presence of 2KG
How it was run: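 Substrate is full-length histone H3 carrying a trimethyl-lysine analogue at K9 (H3KC9me3), installed chemically by the thialysine approach and verified by ESI-HRMS. The substrate is incubated with the KDM4A N198A mutant. Remaining K9 trimethylation is then detected by western blot with an anti-H3K9me3 antibody.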

KDM4A N198G mutant = target: T3, KDM4A N198G mutant (Homo sapiens, UniProt O75164, N198G); assay: MALDI demethylase assay, H3K9me3 substrate peptide, N198G mutant
T3 sequence (O75164 1-1064 N198G): T1 sequence (O75164 1-1064) with N198G

CCC(NC(=O)C(=O)O)C(=O)O (centres unmarked) [compound 3, ethyl-NOG]
inhibition of wild type KDM4A (wild type KDM4A): About 50% | inhibition of demethylase activity (KDM4A N198A mutant [1]): significantly inhibited | pIC50 (KDM4A N198A mutant [1]; N198A mutant): 3.86 | Hill slope (KDM4A N198A mutant [1]; N198A mutant, dose-response of IC50 experiment): −1.06 | inhibition of demethylation of full-length H3Kc9me3 (KDM4A N198A mutant [2]): significantly inhibited

CC(C)C[C@H](NC(=O)C(=O)O)C(=O)O [compound 7, leucine-NOG]
inhibition of demethylase activity (KDM4A N198G mutant; 100 μM compound, 50 μM 2KG, MALDI-MS): inhibited | pIC50 (KDM4A N198G mutant; N198G mutant, MALDI demethylase assay): 3.54

propyl-NOG [compound 5]
inhibition of wild type KDM4A (wild type KDM4A): no more than 30% | inhibition of demethylase activity (KDM4A N198A mutant [1]): significantly inhibited | selectivity over the wild type enzyme (KDM4A N198A mutant [1]; N198A mutant vs wild type KDM4A): more than 20 fold | pIC50 (KDM4A N198A mutant [1]; N198A mutant): 4.10
